NR2E3 ag-1 = agonists of human NR2E3 nuclear receptor; inhibition of corepressor binding, % at 3.98 µM; Q9Y5X4; CHO-S Gal4-NCOR/VP16-NR2E3 two-hybrid, luciferase; 0.35% of 360,000 active;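 active means inhibition above the mean of all tested compounds plus 3 SD, cut at about 70% in these data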;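 further: higher means lower luciferase signal from less NR2E3 corepressor binding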
Target sequence (Q9Y5X4 whole entry, looked up, the tested form may be a part): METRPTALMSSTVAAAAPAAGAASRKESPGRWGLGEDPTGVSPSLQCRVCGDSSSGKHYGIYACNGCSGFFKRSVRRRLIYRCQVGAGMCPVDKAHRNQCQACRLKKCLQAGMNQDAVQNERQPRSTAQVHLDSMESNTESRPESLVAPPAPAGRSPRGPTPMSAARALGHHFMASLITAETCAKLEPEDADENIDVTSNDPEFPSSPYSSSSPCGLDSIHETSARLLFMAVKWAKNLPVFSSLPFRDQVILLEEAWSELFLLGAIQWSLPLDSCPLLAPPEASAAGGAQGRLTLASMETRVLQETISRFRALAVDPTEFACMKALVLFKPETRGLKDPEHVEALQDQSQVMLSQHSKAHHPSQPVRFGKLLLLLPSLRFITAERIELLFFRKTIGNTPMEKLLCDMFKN
T cell HTS = T cell immune modulation candidate. 2C CD8+ T cell-vesicle binding, flow cytometry; active compounds read low. response (vesicle binding), % at 7 µM. 0.068% of 330,000 active;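 active means response, share of CD8 T cells binding vesicles, and their 90th percentile fluorescence all below set limits, cut at about 80% in these data, passing the limit was not always enough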;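 further: values below 100% mean blocked vesicle binding to the CD8+ T cells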
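Test system: purified 2C TCR transgenic mouse naive CD8+ T cells. Probe or stimulus: QL9-peptide-loaded Drosophila micro-vesicles bearing Ld, ICAM-1 and B7-1. Incubation: binding step 1.5 h, 37 °C, antibody labelling 20 min, ice. Measured by: flow cytometry of vesicle-bound cells.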
NR2E3 ag-2 = activates human photoreceptor nuclear receptor NR2E3. Q9Y5X4. GST-NR2E3/biotin-RetCOR TR-FRET, 1536-well. inhibition of corepressor binding, % at 4.78 µM. 0.12% of 320,000 active. AID 2300;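 active means percent inhibition above the cutoff of mean plus 3 SD of all tested compounds, set per screening campaign, cut at about 20% in these data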
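Material: NR2E3–RetCOR corepressor complex / Incubation: Compound–protein incubation for 5 h at 4 °C / Dosing: compound at 4.8 µM, single dose / Detection: time-resolved FRET / Benchmarks: high control biotin, low control 0.6% DMSO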
FXN GAA850 act = increases GAA850 frataxin promoter reporter activity | 0.56% of 360,000 active | HEK293 lucGAA850 FXN promoter luciferase reporter, 24 h; percent of 10 µM SAHA response | activation, % at 6 µM;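 active means activation above the average of all compounds screened plus 3 SD, cutoff fixed separately per campaign, cut at about 7.5% in these data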
Myeloid diff 2 = compounds promoting myeloid differentiation; 1% of 360,000 active; ER-HoxA9 myeloid progenitors, lysozyme-GFP differentiation, flow cytometry; calls only at 10 µM;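 active means normalized GFP-positive differentiation at or above the plate's own cutoff, the solvent-only control mean plus 3 SD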;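 further: cells exposed to compound for four days before flow analysis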
NR2E3 ag confirm = NR2E3 agonism confirmed in two-hybrid assay | shares compounds with NR2E3 ag-1 | CHO-S mammalian two-hybrid NR2E3-NCOR, luciferase luminescence | inhibition, % at 3.98 µM | 51% of 2,300 active | AID 624378;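 active means average inhibition above a cutoff equal to the mean inhibition of all tested compounds plus one SD, cut at about 70% in these data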
GAL4-VP16 luc = counter-screen for NR2E3 agonists: GAL4-VP16 reporter inhibitors. shares compounds with NR2E3 ag-1. 29% of 2,300 active. CHO-S GAL4-VP16 luciferase reporter, luminescence. inhibition, % at 3.98 µM;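 active means mean inhibition above a cutoff equal to the average over all tested compounds plus one standard deviation, cut at about 70% in these data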;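 further: luciferase from a UAS reporter driven by GAL4-VP16 transactivation; higher means less reporter light so more repression of VP16 activity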
Each line names hits and unclear results; the compound was inactive in the other large screens (follow-up assays come after a bar, where shown). In the library only some 2% were active in any assay of this set; here they are far more common.

CC(OC(=O)CC1CCCCC1)C(=O)Nc1ccc(F)cc1 (configuration not stated)	none
Cc1oc2cc3oc(=O)cc(C)c3cc2c1C	none
COc1ccc(C(c2nnnn2Cc2ccccc2)N2CCN(C/C=C/c3ccccc3)CC2)cc1 (configuration not stated)	none (no result: T cell HTS, NR2E3 ag-2, FXN GAA850 act)
O=C1/C(=C\c2cccc(O)c2)SC(=S)N1Cc1ccccc1	none
O=[N+]([O-])c1ccc(NN=Cc2ccc(O)cc2)nc1	none (no result: T cell HTS, NR2E3 ag-2)
CC(=O)c1cccc(OCc2cc(C(=O)NCc3nc(C)c(C)s3)no2)c1	none
CCc1nc2c(OCC3CCCCC3)cccn2c1N(C)C(=O)c1ccc(C)cc1	none (no result: T cell HTS, NR2E3 ag-2)
CC(=O)Nc1ccc(-c2ccnc3c2CC(C)(C(=O)Nc2ccc(Cl)cc2)O3)cc1 (configuration not stated)	none (no result: T cell HTS, NR2E3 ag-2)
Cc1cccc(OC(=O)NCCOC(=O)N(O)c2ccc(Cl)cc2)c1	NR2E3 ag-1 81 | NR2E3 ag confirm 83 | GAL4-VP16 luc 71
CC1(C(=O)Nc2ccc(Cl)c(Cl)c2)CCN1C(=O)Cc1ccc(-c2ccccc2)cc1 (configuration not stated)	none (no result: T cell HTS, NR2E3 ag-2) | NR2E3 ag confirm 93.1 | GAL4-VP16 luc 72.8
CCOC(=O)C(C(=O)OCC)C(=O)c1cccc2ccc3ccccc3c12	none (no result: T cell HTS, NR2E3 ag-2)
Cc1ccc(-c2ccc(C(=O)O)c(C)n2)cc1	none
COc1ccc(-c2csc(NC(=O)Cc3cc(OC)c(OC)c(OC)c3)n2)cc1OC	none | NR2E3 ag confirm inactive | GAL4-VP16 luc inactive
COc1cc(OC)cc(C(=O)NCCCNC(=O)c2ccccn2)c1	none
CN(C)c1nc(=NCc2ccco2)ss1	NR2E3 ag-1 76 | NR2E3 ag confirm inactive | GAL4-VP16 luc inactive
CC(=O)N1CCc2cc(S(=O)(=O)NC3CCCc4ccccc43)ccc21 (configuration not stated)	none | NR2E3 ag confirm inactive | GAL4-VP16 luc inactive
COc1ccc(S(=O)(=O)Nc2ccc3c(c2)C(=O)N([C@H](C)CO)C[C@H](C)[C@@H](CN(C)C(=O)Nc2ccc(C(F)(F)F)cc2)OCCCC[C@H](C)O3)cc1	none (no result: T cell HTS, NR2E3 ag-2)
CN(C(=O)CSc1cc(C(=O)c2nccn2C)c2ccccc2n1)c1ccccc1	NR2E3 ag-1 81 | NR2E3 ag confirm 78 | GAL4-VP16 luc inactive
COc1ccc(N2CCN(CC(=O)c3ccc(O)cc3O)CC2)cc1	none
CC1(C(=O)Nc2ccc3c(c2)OCO3)CCN1C(=O)Cc1ccc(-c2ccccc2)cc1 (configuration not stated)	NR2E3 ag-1 93.5 (no result: T cell HTS, NR2E3 ag-2) | NR2E3 ag confirm 96.5 | GAL4-VP16 luc 83.9
Cc1cc(C)c(C(=O)/C=C/c2cccc3ccccc23)c(=O)[nH]1	Myeloid diff 2 inconclusive | NR2E3 ag confirm inactive | GAL4-VP16 luc inactive
c1ccc(C(Cc2nc(-c3ccncc3)no2)c2ccccc2)cc1	none | NR2E3 ag confirm 75 | GAL4-VP16 luc inactive
COc1ccc(N2C(=O)N3[C@H](c4ccc(Br)cc4)[C@@H]4C(=O)N(C(C)(C)C)C(=O)[C@@H]4[C@]3(Cc3ccccc3)C2=O)cc1	none
COc1cccc2c1C(=O)c1c(O)c3c(c(O)c1C2=O)CC(O)(C(=O)CO)CC3OC1CC(N(C)C)C(O)C(C)O1 (configuration not stated)	NR2E3 ag-1 100.8 (no result: T cell HTS, NR2E3 ag-2, Myeloid diff 2) | NR2E3 ag confirm 99.2 | GAL4-VP16 luc 94.0
CC(=O)Nc1ccc(SCC(=O)c2cc(C)n(-c3ccccc3)c2C)cc1	none | NR2E3 ag confirm inactive | GAL4-VP16 luc inactive
Cc1nc(N/N=C/c2cccc(F)c2)cc(N2CCOCC2)n1	none | NR2E3 ag confirm inactive | GAL4-VP16 luc inactive
CCc1ccc(OC)c(S(=O)(=O)Nc2ccc(Cc3ccncc3)cc2)c1	NR2E3 ag-1 99 | NR2E3 ag confirm 86 | GAL4-VP16 luc 74
